According to ChEMBL document CHEMBL4346665, “Synthesis and evaluation of tetrahydroquinolin-2(1H)-one derivatives as novel anti-pancreatic cancer agents via targeting autophagy” (Eur J Med Chem, 2019):
Calls of active or inactive are those of the source. The rule behind the calls is not given here.

Columns and labels:
PANC-1 [1] = test: Growth inhibition of human PANC1 cells in nutrient-deprived medium at 10 uM incubated for 24 hrs by MTT assay (reference value: 0.0 +/- 1.9%); assay type: functional; settings: PANC-1, 24 h
PANC-1 [2] = test: Growth inhibition of human PANC1 cells in nutrient-rich medium at 10 uM incubated for 24 hrs by MTT assay (reference value: 0.0 +/- 3.8%); assay type: functional; settings: PANC-1, 24 h
PANC-1 [3] = test: Growth inhibition of human PANC1 cells in nutrient-deprived medium incubated for 24 hrs by MTT assay; assay type: functional, cell-based; settings: PANC-1, 24 h
PANC-1 [4] = test: Induction of apoptosis in human PANC1 cells in nutrient-deprived medium assessed as live cells at 5 uM incubated for 24 hrs by Annexin V-FITC/PI double staining based flow cytometric analysis (reference value: 85.75 to 96.8%); assay type: functional
Summary of the method: (§1)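 PANC-1 cells under NDC exposed 24 h at 5.0, 10.0 or 20.0 µM. Annexin V-FITC/PI double staining, flow cytometric quantification of live, early apoptotic, late apoptotic and necrotic fractions. Arctigenin as positive control.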

PANC-1 [5] = test: Induction of apoptosis in human PANC1 cells in nutrient-deprived medium assessed as early apoptotic cells at 5 uM incubated for 24 hrs by Annexin V-FITC/PI double staining based flow cytometric analysis (reference value: 0.22 to 14.25%); assay type: functional; summary of the method: as §1
PANC-1 [6] = test: Induction of apoptosis in human PANC1 cells in nutrient-deprived medium assessed as late apoptotic cells at 5 uM incubated for 24 hrs by Annexin V-FITC/PI double staining based flow cytometric analysis (reference value: 0 to 0.9%); assay type: functional; summary of the method: as §1
PANC-1 [7] = test: Induction of apoptosis in human PANC1 cells in nutrient-deprived medium assessed as necrotic cells at 5 uM incubated for 24 hrs by Annexin V-FITC/PI double staining based flow cytometric analysis (reference value: 0 to 2.8%); assay type: functional; summary of the method: as §1
PANC-1 [8] = test: Induction of apoptosis in human PANC1 cells in nutrient-deprived medium assessed as live cells at 10 uM incubated for 24 hrs by Annexin V-FITC/PI double staining based flow cytometric analysis (reference value: 85.75 to 96.8%); assay type: functional; summary of the method: as §1
PANC-1 [9] = test: Induction of apoptosis in human PANC1 cells in nutrient-deprived medium assessed as early apoptotic cells at 10 uM incubated for 24 hrs by Annexin V-FITC/PI double staining based flow cytometric analysis (reference value: 0.22 to 14.25%); assay type: functional; summary of the method: as §1
PANC-1 [10] = test: Induction of apoptosis in human PANC1 cells in nutrient-deprived medium assessed as late apoptotic cells at 10 uM incubated for 24 hrs by Annexin V-FITC/PI double staining based flow cytometric analysis (reference value: 0 to 0.9%); assay type: functional; summary of the method: as §1
PANC-1 [11] = test: Induction of apoptosis in human PANC1 cells in nutrient-deprived medium assessed as necrotic cells at 10 uM incubated for 24 hrs by Annexin V-FITC/PI double staining based flow cytometric analysis (reference value: 0 to 2.8%); assay type: functional; summary of the method: as §1
PANC-1 [12] = test: Induction of apoptosis in human PANC1 cells in nutrient-deprived medium assessed as live cells at 20 uM incubated for 24 hrs by Annexin V-FITC/PI double staining based flow cytometric analysis (reference value: 85.75 to 96.8%); assay type: functional; summary of the method: as §1
PANC-1 [13] = test: Induction of apoptosis in human PANC1 cells in nutrient-deprived medium assessed as early apoptotic cells at 20 uM incubated for 24 hrs by Annexin V-FITC/PI double staining based flow cytometric analysis (reference value: 0.22 to 14.25%); assay type: functional; summary of the method: as §1
PANC-1 [14] = test: Induction of apoptosis in human PANC1 cells in nutrient-deprived medium assessed as late apoptotic cells at 20 uM incubated for 24 hrs by Annexin V-FITC/PI double staining based flow cytometric analysis (reference value: 0 to 0.9%); assay type: functional; summary of the method: as §1
PANC-1 [15] = test: Induction of apoptosis in human PANC1 cells in nutrient-deprived medium assessed as necrotic cells at 20 uM incubated for 24 hrs by Annexin V-FITC/PI double staining based flow cytometric analysis (reference value: 0 to 2.8%); assay type: functional; summary of the method: as §1
PANC-1 [16] = test: Antitumor activity against human PANC1 cells xenografted in nude mouse assessed as reduction in tumor size at 30 mg/kg, ip administered every 3 days for 4 weeks post tumor inoculation; assay type: functional, organism-based
Summary of the method: (§2)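 PANC-1 xenografts in nude mice. Dosing daily at 5, 10 or 20 mg/kg/day for 30 days, or 30 mg/kg every three days for the gemcitabine reference. Tumor volume from diameters and tumor weight at end of study. Body weight monitored, kidney and liver examined. T1-weighted MRI on day 30 with Gd-DTPA contrast via tail vein. Mean ± S.D., n = 5, vs control group.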

PANC-1 [17] = test: Antitumor activity against human PANC1 cells xenografted in nude mouse assessed as reduction in tumor weight at 30 mg/kg, ip administered every 3 days for 4 weeks post tumor inoculation; assay type: functional, organism-based; summary of the method: as §2
[18] = Toxicity in human PANC1 cells xenografted in nude mouse assessed as change in body weight at 30 mg/kg, ip administered every 3 days for 4 weeks post tumor inoculation; assay type: organism-based; settings: in vivo; summary of the method: as §2
[19] = Toxicity in human PANC1 cells xenografted in nude mouse assessed as pathological changes in kidney at 30 mg/kg, ip administered every 3 days for 4 weeks post tumor inoculation by hematoxylin and eosin staining based assay; assay type: organism-based; settings: in vivo; summary of the method: as §2
[20] = Toxicity in human PANC1 cells xenografted in nude mouse assessed as pathological changes in liver at 30 mg/kg, ip administered every 3 days for 4 weeks post tumor inoculation by hematoxylin and eosin staining based assay; assay type: organism-based; settings: in vivo; summary of the method: as §2
[21] = Cytotoxicity against mouse NCTC-1469 cells up to 20 uM incubated for 24 hrs by MTT assay; assay type: cell-based
PANC-1 [22] = test: Inhibition of colony formation in human PANC1 cells in nutrient-deprived medium treated for 24 hrs followed by compound washout and subsequent incubation for 14 days by crystal violet staining based assay; assay type: functional, cell-based
Summary of the method: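 Clonogenic assay of PANC-1 under NDC across several concentrations. Surviving colonies counted, mean ± S.D., n = 3.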

PANC-1 [23] = test: Induction of apoptosis in human PANC1 cells in nutrient-deprived medium incubated for 24 hrs by Annexin V-FITC/PI double staining based flow cytometric analysis; assay type: functional, cell-based; summary of the method: as §1
PANC-1 [24] = test: Antitumor activity against human PANC1 cells xenografted in nude mouse assessed as reduction in tumor size at 20 mg/kg, ip administered daily for 4 weeks post tumor inoculation and observed on day 9; assay type: functional; summary of the method: as §2
PANC-1 [25] = test: Antitumor activity against human PANC1 cells xenografted in ip dosed nude mouse assessed as reduction in tumor size administered daily for 4 weeks post tumor inoculation and observed on day 21 to 30; assay type: functional, organism-based; summary of the method: as §2
[26] = Toxicity in human PANC1 cells xenografted in nude mouse assessed as mortality at 5 to 20 mg/kg, ip administered daily for 4 weeks post tumor inoculation; assay type: organism-based; settings: in vivo, 672 h
Summary of the method: (§3)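 PANC-1 xenografts in nude mice, 5 per group. Daily injections of 5, 10 or 20 mg/kg for 30 days. Gemcitabine reference arm dosed at 30 mg/kg every three days, compared with untreated controls. Body weight tracked through dosing and deaths recorded. Tumour diameters measured over time and tumours weighed at endpoint. Kidneys and liver examined for lesions.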

[27] = Toxicity in human PANC1 cells xenografted in nude mouse assessed as pathological changes in liver at 20 mg/kg, ip administered daily for 4 weeks post tumor inoculation by hematoxylin and eosin staining based assay; assay type: organism-based; settings: in vivo, 672 h; summary of the method: as §2
[28] = Toxicity in human PANC1 cells xenografted in nude mouse assessed as pathological changes in kidney at 20 mg/kg, ip administered daily for 4 weeks post tumor inoculation by hematoxylin and eosin staining based assay; assay type: organism-based; settings: in vivo, 672 h; summary of the method: as §2
[29] = Toxicity in human PANC1 cells xenografted in nude mouse assessed as change in body weight at 5 to 20 mg/kg, ip administered daily for 4 weeks post tumor inoculation; assay type: organism-based; settings: in vivo, 672 h; summary of the method: as §3
PANC-1 [30] = test: Antitumor activity against human PANC1 cells xenografted in nude mouse assessed as reduction in tumor size at 5 to 20 mg/kg, ip administered daily for 4 weeks post tumor inoculation by Gd-DTPA based T1 weighted MRI analysis; assay type: functional, organism-based; summary of the method: as §2
PANC-1 [31] = test: Induction of autophagy in human PANC1 cells in nutrient-deprived medium assessed as reduction in percentage area of LC3 at 10 uM incubated for 24 hrs by DAPI staining based confocal microscopic analysis; assay type: functional, cell-based
Summary of the method: (§4)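 LC3-transfected PANC-1 cells under NNC, NDC, or NDC plus 10 µM compound. Cells co-labeled for LC3B and DAPI and imaged by confocal microscopy. LC3 puncta number, percentage area and mean intensity quantified.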

PANC-1 [32] = test: Induction of autophagy in human PANC1 cells in nutrient-deprived medium assessed as reduction in mean intensity of LC3 at 10 uM incubated for 24 hrs by DAPI staining based confocal microscopic analysis; assay type: functional, cell-based; summary of the method: as §4
PANC-1 [33] = test: Antitumor activity against human PANC1 cells xenografted in nude mouse assessed as reduction in tumor size at 20 mg/kg, ip administered daily for 4 weeks post tumor inoculation and observed on day 6; assay type: functional, organism-based; summary of the method: as §2
PANC-1 [34] = test: Antitumor activity against human PANC1 cells xenografted in nude mouse assessed as reduction in tumor weight at 20 mg/kg, ip administered daily for 4 weeks post tumor inoculation; assay type: functional, organism-based; summary of the method: as §2
PANC-1 [35] = test: Inhibition of autophagy in human PANC1 cells in nutrient-deprived medium assessed as accumulation of SQSTM1 protein at 10 uM incubated for 1 to 6 hrs by Western blot analysis
PANC-1 [36] = test: Inhibition of autophagy in human PANC1 cells in nutrient-deprived medium assessed as reduction in LC3-2 expression level at 10 uM incubated for 1 to 6 hrs by Western blot analysis

IC50 (PANC-1 [3]) [µM]	Compound	inhibition at 10 µM (PANC-1 [1]) [%]	inhibition at 10 µM (PANC-1 [2]) [%]	Activity (PANC-1 [4]) [%]	Activity (PANC-1 [5]) [%]	Activity (PANC-1 [6]) [%]	Activity (PANC-1 [7]) [%]	Activity (PANC-1 [8]) [%]	Activity (PANC-1 [9]) [%]	Activity (PANC-1 [10]) [%]	Activity (PANC-1 [11]) [%]	Activity (PANC-1 [12]) [%]	Activity (PANC-1 [13]) [%]	Activity (PANC-1 [14]) [%]	Activity (PANC-1 [15]) [%]	other results
7.7	CC(C)=CCC1Cc2c(OC(=O)Nc3ccc(F)cc3)cc(=O)n(CCCO)c2CC1(C)C (stereo not given)	71.2	0													
2.2	COc1cc(C[C@H]2C(=O)OC[C@@H]2Cc2ccc(OC)c(OC)c2)ccc1O [ARCTIGENIN]	79.1	66.8	8.66	1.43	83.08	6.84	4.13	1.03	89.2	5.64	2.23	1.06	90.44	6.29	
	Nc1ccn([C@@H]2O[C@H](CO)[C@@H](O)C2(F)F)c(=O)n1 [GEMCITABINE]															Activity (PANC-1 [16]): Active; Activity (PANC-1 [17]): Active; Activity [18]: Non-Toxic; Activity [19]: Non-Toxic; Activity [20]: Non-Toxic
5.2	CC(C)=CCC/C(C)=C/CC1Cc2c(OCCCNC(=O)c3ccco3)cc(=O)n(CCCO)c2CC1(C)C (stereo not given)	69.5	2.8													
5.8	CCOc1cc(=O)n(CCCO)c2c1CC(C/C=C(\C)CCC=C(C)C)C(C)(C)C2 (stereo not given)	67.8	0.8													

Compound	IC50 (PANC-1 [3]) [µM]	inhibition at 10 µM (PANC-1 [1]) [%]	inhibition at 10 µM (PANC-1 [2]) [%]	Activity (PANC-1 [4]) [%]	Activity (PANC-1 [5]) [%]	Activity (PANC-1 [6]) [%]	Activity (PANC-1 [7]) [%]	Activity (PANC-1 [8]) [%]	Activity (PANC-1 [9]) [%]	Activity (PANC-1 [10]) [%]	Activity (PANC-1 [11]) [%]	Activity (PANC-1 [12]) [%]	Activity (PANC-1 [13]) [%]	Activity (PANC-1 [14]) [%]	Activity (PANC-1 [15]) [%]	other results
CC(C)=CCC/C(C)=C/CC1Cc2c(OCCCNC(=O)c3cccs3)cc(=O)n(CCCO)c2CC1(C)C (stereo not given)	4.9	72.8	11.5	38.56	35.35	26	0.09	20.25	41.58	38.03	0.14	1.56	2.34	91.74	4.36	Activity [21]: Non-Toxic; inhibition (PANC-1 [22]): Dose-dependent effect; Activity (PANC-1 [23]): Dose-dependent effect; Activity (PANC-1 [24]): 71.25 mm3; Activity (PANC-1 [25]): Dose-dependent effect; Activity [26]: Non-Toxic; Activity [27]: Non-Toxic; Activity [28]: Non-Toxic; Activity [29]: Non-Toxic; Activity (PANC-1 [30]): Active; Activity (PANC-1 [31]): Active; Activity (PANC-1 [32]): Active; Activity (PANC-1 [33]): inactive; Activity (PANC-1 [34]): Active; Activity (PANC-1 [35]): Active; Activity (PANC-1 [36]): Active
